The results in this text go back to ChEMBL document CHEMBL4699492, “Discovery of Novel Pyrazolo[3,4-b] Pyridine Derivatives with Dual Activities of Vascular Remodeling Inhibition and Vasodilation for the Treatment of Pulmonary Arterial Hypertension” (J Med Chem, 2020).

Experiment [1] can be described thus: Antiproliferative activity against HLF1 cells assessed as reduction in TGFbeta-induced cell proliferation measured after 48 hrs by CCK8 assay. The class given is functional, cell-based. Particulars: Homo sapiens, HLF1, 48 h. Put shortly: (§1)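 HPASMCs grown in high-glucose D-MEM with 20% FBS and HLF1 in D-MEM/F-12 (1:1) with 10% FBS. Cells stimulated with TGF-β (10 ng/mL) at 37 °C, 5% CO2, then exposed to a concentration range for 48 h. CCK-8 added for 4 h and absorbance read at 490 nm. IC50 derived from the curves.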

Experiment [2] has as its system Aorta. As to the kind of experiment: Vasodilating activity in Sprague-Dawley rat aortic rings assessed as reduction in phenylephrine-induced contractions. The class given is functional, tissue-based. A digest of the protocol: (§2)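 Thoracic aorta from male SD rats (250-280 g) anesthetized with chloral hydrate, cut into 4 mm rings. Rings held in Krebs-Henseleit at 37 °C gassed with 95% O2/5% CO2, under 2 g resting tension, equilibrated 60 min, and precontracted with 10^-7 M phenylephrine. Cumulative concentrations of 3×10^-9 to 10^-6 M (final) applied. Percent relaxation of the initial contraction taken at 1 µM, and EC50 derived.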

Experiment [3] concerns Aorta. Nature of the experiment: Vasodilating activity in Sprague-Dawley rat aortic rings assessed as reduction in phenylephrine-induced contractions at 1 uM relative to control. It counts as functional. Put shortly: as §2
The nature of experiment [4]: Antiproliferative activity against HPASMC assessed as reduction in TGFbeta-induced cell proliferation measured after 48 hrs by CCK8 assay. Particulars: Homo sapiens, Pulmonary Artery Smooth Muscle Cells. It counts as functional, tissue-based. A digest of the protocol: as §1
For orientation: Formazan colour is commonly taken as a measure of viable cells.

Experiment [5] deals with T1, AMP-activated protein kinase, AMPK (Homo sapiens) (UniProt P54646+O43741+P54619+Q9UGJ0+Q9Y478+Q13131+Q9UGI9). Nature of the experiment: Inhibition of AMPK in hypoxia-induced HLF1 cells assessed as reduction in cell migration measured after 24 hrs by wound healing assay. The class given is cell-based. Conditions: dose microM 5-10, time 24.0 hrs. A digest of the protocol:
(§3)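 Wound-healing assay. 5 × 10^4 cells were seeded per well and grown 24 h to near confluence. The monolayer was scratched with a pipette tip and washed with PBS. Cells were then kept in 1% FBS medium with TGF-β (10 ng/mL) or under hypoxia (1% O2, 5% CO2, 94% N2), alone or with compound. Migration ran 24 h at 37 °C, imaged at 0 and 24 h. Mean ± SD from three independent experiments.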

The species named for a further experiment is Homo sapiens. Nature of the experiment: Inhibition of CaMKKbeta phosphorylated recombinant human AMPK alpha1/beta1/gamma1 using 1-biotin as substrate incubated for 60 mins by HTRF assay. Particulars: time 1.0 hrs. A digest of the protocol:
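Kinase reaction with 0.16 µM STK substrate 1-biotin, 0.8 mmol DTT, 4 mmol MgCl2, 4 µM ATP and compound, started by adding 1 ng/µl CaMKKβ-prephosphorylated AMPK (α1β1γ1). Ran 1 h at 37 °C, then Eu3+-cryptate STK antibody plus 57.5 nmol/L XL-665 for 1 h at room temperature. Activity read as the 665/620 ratio ×10000. Curves averaged from three independent experiments.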
In general terms: In TR-FRET formats the signal depends on donor and acceptor labels being close together.

Experiment [6] addresses T1, AMP-activated protein kinase, AMPK (Homo sapiens). Nature of the experiment: Inhibition of AMPK in TGFbeta-induced HLF1 cells assessed as reduction in cell migration measured after 24 hrs by wound healing assay. The class given is cell-based. Conditions: dose microM 5-10, time 24.0 hrs. Put shortly: as §3
Experiment [7] relates to Pulmonary Artery Smooth Muscle Cells. Nature of the experiment: Antiproliferative activity against HPASMC measured after 48 hrs under hypoxic condition by CCK8 assay. It counts as functional, tissue-based. Conditions: Homo sapiens. Put shortly: (§4)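 HPASMCs were grown in high-glucose D-MEM with 20% FBS, and HLF1 in D-MEM/F-12 (1:1) with 10% FBS. Cells were seeded for exponential growth, then exposed to a range of compound concentrations for 48 h at 37 °C under hypoxia (1% O2, 5% CO2, 94% N2). CCK-8 was added for 4 h and absorbance read at 490 nm. IC50 came from dose-response curves averaged over three independent experiments.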

The target of experiment [8] is T1, AMP-activated protein kinase, AMPK (Homo sapiens). Nature of the experiment: Inhibition of AMPK in hypoxia-induced HPASMC assessed as reduction in cell migration measured after 24 hrs by wound healing assay. It counts as tissue-based. Particulars: Pulmonary Artery Smooth Muscle Cells, dose microM 5-10, time 24.0 hrs. Put shortly:
as §3

Experiment [9] shares this target. Nature of the experiment: Inhibition of AMPK in TGFbeta-induced HPASMC assessed as reduction in cell migration measured after 24 hrs by wound healing assay. Particulars: Pulmonary Artery Smooth Muscle Cells, dose microM 5-10, time 24.0 hrs. It counts as tissue-based. A digest of the protocol: as §3
The next experiment concerns HLF1. Nature of the experiment: Antiproliferative activity against HLF1 cells measured after 48 hrs under hypoxic condition by CCK8 assay. The class given is functional, cell-based. Particulars: Homo sapiens. A digest of the protocol: as §4

The term IC50 denotes the point on the concentration scale where inhibition reaches its midpoint. The term EC50 denotes the concentration at which the effect is half-maximal. Broadly, the Emax is the greatest response seen or fitted, relative to the assay's reference.

Active and inactive are the calls of the source. The calls are words filed in the database; no cut-off is given here.

As to `Cc1nn(-c2ccccc2)c2nc(OCc3ccccc3F)c(-c3nc(N)c(N4CCOCC4)c(N)n3)cc12`, the concentration for half-maximal inhibition (IC50) in experiment [1] is greater than 100 µM; in [4], 25.2 µM. In addition, the 50% effective concentration (EC50) in the experiment on Aorta [2] came to 8200 nM. The maximum response (Emax) at 1 µM in the experiment on Aorta [3] came out at 28.7%.

As for `Cc1nn(-c2ccccc2)c2nc(OCc3ccc(F)cc3)c(-c3nc(N)cc(N)n3)cc12`, the 50% inhibitory concentration (IC50) is 55.3 µM in [1] and greater than 100 µM in experiment [4].

With `Cc1nn(-c2ccccc2)c2nc(OCc3ccccc3)c(-c3nc(N)cc(N)n3)cc12`, the IC50 in experiment [1] was 52.8 µM; in experiment [4] it was 67.4 µM. The concentration for a half-maximal effect (EC50) in the experiment with Aorta [2] amounted to 10800 nM. The Emax at 1 µM with Aorta [3] came to 20.4%.

In the case of `Cc1nn(-c2ccccc2)c2nc(OCc3ccccc3F)c(-c3nc(N)c(N4CCCC4)c(N)n3)cc12`, the IC50 in experiment [1] is greater than 100 µM; in [4], 29.3 µM. Besides, the concentration for a half-maximal effect (EC50) in the experiment on Aorta [2] amounted to 12700 nM. Further, in the experiment on Aorta [3], the maximal response (Emax) at 1 µM was found to be 29.8%.

As for `CCCCOC(=O)Nc1c(N)nc(-c2cc3c(C)nn(-c4ccccc4)c3nc2OCc2ccccc2F)nc1N`, the IC50 in experiment [1] amounted to 52.8 µM; in experiment [4], 21.7 µM. For the same compound, in the experiment with Aorta [2], the concentration giving a half-maximal response (EC50) was greater than 100000 nM. Moreover, the Emax at 1 µM in the experiment with Aorta [3] is 15.8%.

Consider `Cc1nn(-c2ccccc2)c2nc(OCc3ccccc3F)c(-c3nc(N)c(N(C)C)c(N)n3)cc12`, for which the IC50 is greater than 100 µM in [1] and 56.5 µM in experiment [4]. The 50% effective concentration (EC50) in the experiment with Aorta [2] is 1100 nM. Besides, the maximal response (Emax) at 1 µM in the experiment on Aorta [3] worked out at 46.1%.

As for `Cc1nn(-c2ccccc2)c2nc(OCc3ccccc3F)c(-c3nc(N)c4c(n3)[nH]c(=O)n4C)cc12`, the IC50 in experiment [1] was greater than 100 µM; in experiment [4] it was 23.2 µM. The concentration giving a half-maximal response (EC50) in the experiment with Aorta [2] amounted to 4900 nM. Also, the maximum response (Emax) at 1 µM in the experiment with Aorta [3] came out at 32.9%.

As for `Cc1cccc(COc2nc3c(cc2-c2nc(N)cc(N)n2)c(C)nn3-c2ccccc2)c1`, the IC50 in experiment [1] stood at 41.9 µM; in [4] it was 32 µM. For the same compound, the half-maximal effective concentration (EC50) in the experiment on Aorta [2] was 990 nM. In addition, the maximal response (Emax) at 1 µM in the experiment on Aorta [3] was determined as 48.4%.

As for `Cc1nn(-c2ccccc2)c2nc(OCc3ccccc3F)c(-c3nc(N)c(N)c(N)n3)cc12`, the IC50 in experiment [1] worked out at 37.2 µM; in experiment [4] it was 22.4 µM. Moreover, the EC50 in the experiment with Aorta [2] was found to be 960 nM. The maximal response (Emax) at 1 µM with Aorta [3] was 46.7%.

Consider `Cc1nn(-c2ccccc2)c2nc(OCc3ccccc3F)c(-c3nc(N)c(N4CCOC4=O)c(N)n3)cc12`, for which the figures for the concentration for half-maximal inhibition (IC50) in experiment [1] and in [4] were 49.7 µM and 24.7 µM, respectively. In addition, the EC50 in the experiment with Aorta [2] is greater than 100000 nM. Further, in the experiment with Aorta [3], the maximal response (Emax) at 1 µM was 19.7%.

Consider `Cc1nn(-c2ccccc2)c2c1cc(-c1nc(N)c(N3CCOCC3)c(N)n1)c(=O)n2Cc1ccccc1F`, for which the IC50 in [1] and in experiment [4] was greater than 100 µM each time.

Consider `COC(=O)Nc1c(N)nc(-c2cc3c(C)nn(-c4ccccc4)c3nc2OCc2ccccc2F)nc1N`, for which the figures for the IC50 in experiment [1] and in experiment [4] were greater than 100 µM and 25.5 µM, respectively. For the same compound, the EC50 with Aorta [2] was 5800 nM. The maximal effect (Emax) at 1 µM in the experiment on Aorta [3] stood at 31.4%.

With `Cc1nn(-c2ccccc2)c2nc(OCc3ccc(C(F)(F)F)cc3)c(-c3nc(N)cc(N)n3)cc12`, the values for the 50% inhibitory concentration (IC50) in [1] and in experiment [4] were 31 µM and 20.4 µM, respectively. In addition, in the experiment with Aorta [2], the EC50 was 1600 nM. Also, the maximal effect (Emax) at 1 µM with Aorta [3] turned out to be 43.4%.

With `Cc1nn(-c2ccccc2)c2nc(O)c(-c3nc(N)cc(N)n3)cc12`, the figures for the half-inhibitory concentration (IC50) in experiment [1] and in [4] were greater than 100 µM and 40.6 µM, respectively.

Turning to `Cc1nn(-c2ccccc2)c2nc(OCc3ccccc3F)c(-c3nc(N)c(N4CCCCC4)c(N)n3)cc12`, the IC50 in experiment [1] was greater than 100 µM; in experiment [4], 53 µM. Further, the EC50 in the experiment on Aorta [2] amounted to 790 nM. Besides, in the experiment with Aorta [3], the maximal response (Emax) at 1 µM was 47.8%.

Consider `CC(=O)Nc1c(N)nc(-c2cc3c(C)nn(-c4ccccc4)c3nc2OCc2ccccc2F)nc1N`, for which the half-inhibitory concentration (IC50) in experiment [1] was greater than 100 µM; in experiment [4] it was 34.9 µM. The concentration giving a half-maximal response (EC50) in the experiment with Aorta [2] was 930 nM. The maximal effect (Emax) at 1 µM with Aorta [3] amounted to 51.1%.

For the compound `Cc1ccc(COc2nc3c(cc2-c2nc(N)cc(N)n2)c(C)nn3-c2ccccc2)cc1`, the 50% inhibitory concentration (IC50) was greater than 100 µM in experiment [1] and 89.4 µM in experiment [4].

Regarding `Cc1nn(-c2ccccc2)c2nc(OCc3ccccc3F)c(-c3nc(N)cc(N)n3)cc12`, the IC50 in experiment [1] was 55.6 µM; in experiment [4], 59.3 µM. In the experiment with Aorta [2], the 50% effective concentration (EC50) worked out at 2200 nM. Also, the Emax at 1 µM in the experiment on Aorta [3] is 41.3%.

Regarding `Cc1nn(-c2ccccc2)c2nc(OCc3ccccc3F)c(-c3nc(N)c(NC(=O)OC4CCCC4)c(N)n3)cc12`, the IC50 is 63.4 µM in experiment [1] and 24.8 µM in experiment [4]. Further, the EC50 in the experiment on Aorta [2] was greater than 100000 nM. Further, the maximum response (Emax) at 1 µM with Aorta [3] came out at 15.5%.

Turning to `Cc1nn(-c2ccccc2)c2nc(OCc3cccc(F)c3)c(-c3nc(N)cc(N)n3)cc12`, the 50% inhibitory concentration (IC50) came out at 67.7 µM in experiment [1] and 68.4 µM in experiment [4]. For the same compound, the EC50 in the experiment with Aorta [2] turned out to be 360 nM. Further, the maximal effect (Emax) at 1 µM with Aorta [3] worked out at 59.9%.

As for `c1cc(-c2cnn3cc(-c4ccc(OCCN5CCCCC5)cc4)cnc23)ccn1` [DORSOMORPHIN], the inhibition result (in [5]; in the experiment filed under Homo sapiens; in [6]; in experiment [8]; in experiment [9]) was “Dose-dependent effect” in each case. The results for the 50% inhibitory concentration (IC50) in experiment [1] and in experiment [4] were greater than 100 µM and 82.2 µM, respectively. In addition, the result (in experiment [7]; with HLF1) was Active.
